Values after ≈ are worked out from the molar mass of the structure shown.
How the values were obtained:
B16 [1] = assay: Tested in vitro inhibitory activity against murine B16 melanoma cells line; format: functional; settings: Mus musculus, read-out: ID50 (the source's name)
In short: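 B16 cells maintained in RPMI-1640 with 15% heat-inactivated FBS and antibiotics (doubling time 21 h); 2-3 × 10^3 cells seeded day 0, graded analogue concentrations added day 1, 3 days at 37 °C. MTT 4 h, formazan solubilized in acidic isopropanol, absorbance read; ID50 from curve fit of 12 concentrations, eight determinations each.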

L1210 (1565) [2] = assay: Tested in vitro inhibitory activity against murine L 1210 leukemia cells line; format: functional; settings: Mus musculus, read-out: ID50 (the source's name)
In short: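 L1210 cells in RPMI-1640 with 10% heat-inactivated FBS plus mercaptoethanol (doubling time 12 h); 1 × 10^3 cells seeded day 0, graded analogue concentrations added day 1, cultured 3 days at 37 °C. Growth read by MTT reduction (4 h), formazan in acidic isopropanol; ID50 fitted from 12 concentrations × eight determinations.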

[3] = molecular target: T1, Adenosine deaminase (Bos taurus) (UniProt P56658); assay: Tested for inhibition against calf intestinal mucosa adenosine deaminase (ADA); format: tissue-based; settings: concentration not given here
T1 sequence (whole entry): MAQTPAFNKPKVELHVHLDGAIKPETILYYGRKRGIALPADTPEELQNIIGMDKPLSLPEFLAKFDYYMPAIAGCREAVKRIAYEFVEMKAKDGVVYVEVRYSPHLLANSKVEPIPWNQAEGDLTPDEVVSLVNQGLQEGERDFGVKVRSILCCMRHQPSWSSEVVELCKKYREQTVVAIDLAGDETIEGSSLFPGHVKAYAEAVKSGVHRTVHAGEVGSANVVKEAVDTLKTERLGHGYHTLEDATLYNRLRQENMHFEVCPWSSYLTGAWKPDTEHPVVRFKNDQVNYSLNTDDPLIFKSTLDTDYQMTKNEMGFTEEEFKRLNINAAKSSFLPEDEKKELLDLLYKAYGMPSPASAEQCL
In short: (§1)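 Calf intestinal mucosa ADA (0.003 unit) in 1 mL of 50 mM potassium phosphate, pH 7.4, at 30 °C. Substrate was 25 μM adenosine, about Km. Analogue tested at 100 μM, reported as percent inhibition.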

Homo sapiens [4] = species: Homo sapiens; assay: Evaluated for inhibition of adenosine accumulation in human erythrocytes at the concentration of 10 uM of compound; format: functional
In short: (§2)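 Inhibitor-stop assay of human erythrocytes (10% suspension, v/v) at room temperature. Analogue (up to 10 μM) was preincubated with triplicate cell aliquots for 10 min, then [8-¹⁴C]adenosine was added (final 10 μM). Uptake was stopped after 0.5 s with ice-cold 750 μM dilazep and centrifugation through oil. Cell radioactivity was counted, corrected for extracellular trapping.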

[5] = molecular target: T1, Adenosine deaminase (Bos taurus); assay: Tested for percentage inhibition against adenosine deaminase at the concentration 100 uM; in short: as §1
B16 [6] = assay: Compound was tested in vitro for growth inhibitory activity against B16 melanoma cell line; format: functional; settings: Mus musculus, read-out: ID50 (the source's name)
In short: (§3)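 B16 melanoma cells in RPMI-1640 with 15% heat-inactivated FBS and antibiotics, seeded at 2-3 × 10³ cells/well on day 0. Graded analogue (12 concentrations) added day 1, then 3 days at 37 °C. MTT 4 h, formazan dissolved in acidic isopropanol, absorbance read. ID50 from curve fit, eight determinations per concentration.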

Homo sapiens [7] = species: Homo sapiens; assay: Compound was tested for the inhibition of adenosine transport into human erythrocytes; format: functional; in short: as §2
B16 [8] = assay: Compound was tested in vitro for growth inhibitory activity against murine B16 melanoma cell line; format: functional; settings: Mus musculus, read-out: ID50 (the source's name); in short: as §3
L1210 (1565) [9] = assay: Compound was tested in vitro for growth inhibitory activity against murine L1210 leukemia cell line; format: functional; settings: Mus musculus, read-out: ID50 (the source's name)
In short: as §3, with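 “Murine L1210” for “B16 melanoma”, “10%” for “15%”, “mercaptoethanol,” for “antibiotics,”, “1” for “2-3”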

Nc1ccn([C@@H]2O[C@H](CO)[C@@H](O)[C@@H]2O)c(=O)n1 [CYTARABINE]
IC50 (B16 [1]): < 0.1 µg/mL | IC50 (L1210 (1565) [2]): < 0.1 µg/mL

Nc1nncc2c1nnn2C1O[C@H](CO)[C@@H](O)[C@H]1O (stereo partly specified)
inhibition [3]: 7%

OC[C@H]1OC(n2cnc3c(NCc4ccccc4)nncc32)[C@H](O)[C@@H]1O (stereo partly specified)
Inhibition (Homo sapiens [4]): 45%

O=c1[nH]cc(F)c(=O)[nH]1 [FLUOROURACIL]
IC50 (B16 [1]): < 0.1 µg/mL | IC50 (L1210 (1565) [2]): < 0.1 µg/mL

Nc1nncc2c1ncn2[C@@H]1O[C@H](CO)[C@@H](O)[C@H]1O
inhibition [5]: 15%

OC[C@H]1OC(n2nnc3c(NCc4ccccc4)nncc32)[C@H](O)[C@@H]1O (stereo partly specified)
IC50 (B16 [6]): 35.8 µg/mL (≈ 99.9 µM) | Inhibition (Homo sapiens [7]): 34%

CN(Cc1cnc2nc(N)nc(N)c2n1)c1ccc(C(=O)N[C@@H](CCC(=O)O)C(=O)O)cc1 [METHOTREXATE]
IC50 (B16 [8]): < 0.1 µg/mL | IC50 (L1210 (1565) [9]): < 0.1 µg/mL
